Measurements from ChEMBL document CHEMBL1139904, “2-hydroxy-N-arylbenzenesulfonamides as ATP-citrate lyase inhibitors” (Bioorg Med Chem Lett, 2007).
pIC50: −log10 of the molar value.

What was measured:
ATP-citrate synthase = molecular target: T1, ATP-citrate synthase (Homo sapiens, UniProt P53396); experiment: Inhibition of human recombinant ATP-citrate lyase
T1 sequence (P53396 whole entry): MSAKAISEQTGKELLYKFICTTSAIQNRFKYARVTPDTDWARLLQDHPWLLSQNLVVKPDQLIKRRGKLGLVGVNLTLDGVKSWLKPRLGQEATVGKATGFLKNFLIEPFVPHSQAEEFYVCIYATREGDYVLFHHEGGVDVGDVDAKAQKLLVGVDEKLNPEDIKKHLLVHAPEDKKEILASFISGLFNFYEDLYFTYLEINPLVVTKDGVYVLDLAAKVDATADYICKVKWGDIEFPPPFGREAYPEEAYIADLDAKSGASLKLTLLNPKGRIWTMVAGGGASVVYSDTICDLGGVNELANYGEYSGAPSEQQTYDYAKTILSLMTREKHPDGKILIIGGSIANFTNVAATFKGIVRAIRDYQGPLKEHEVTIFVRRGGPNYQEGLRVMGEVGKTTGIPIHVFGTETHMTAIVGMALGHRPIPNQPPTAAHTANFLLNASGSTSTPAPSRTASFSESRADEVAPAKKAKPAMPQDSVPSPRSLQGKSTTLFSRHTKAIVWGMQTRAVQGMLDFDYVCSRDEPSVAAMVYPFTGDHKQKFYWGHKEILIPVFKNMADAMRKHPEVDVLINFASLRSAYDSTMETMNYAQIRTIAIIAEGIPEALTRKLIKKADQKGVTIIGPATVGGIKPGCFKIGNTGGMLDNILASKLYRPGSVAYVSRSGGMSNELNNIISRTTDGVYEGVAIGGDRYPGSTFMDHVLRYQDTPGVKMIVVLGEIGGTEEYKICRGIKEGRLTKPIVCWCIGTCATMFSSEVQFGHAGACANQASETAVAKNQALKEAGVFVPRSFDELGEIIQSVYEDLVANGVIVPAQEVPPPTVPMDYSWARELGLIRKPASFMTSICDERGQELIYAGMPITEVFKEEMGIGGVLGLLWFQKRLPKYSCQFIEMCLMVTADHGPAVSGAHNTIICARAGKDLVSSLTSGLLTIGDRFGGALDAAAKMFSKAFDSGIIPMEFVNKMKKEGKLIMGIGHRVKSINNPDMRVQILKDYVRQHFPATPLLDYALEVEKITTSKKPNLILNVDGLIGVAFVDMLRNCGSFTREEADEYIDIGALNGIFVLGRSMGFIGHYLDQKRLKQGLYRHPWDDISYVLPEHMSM
In short: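 Recombinant human ACL enzyme assay; values are at least two separate measurements.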

[1] = Tmax in mouse at 10 mg/kg, po; settings: in vivo
Mus musculus [2] = experiment: Reduction of body weight gain in high-fat diet C57BL/6 mouse at 100 mg/kg after 29 days; assay type: functional; parameters: scale not given: the % may be the effect or the level left
In short: (§1)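 Eight-week-old C57BL/6 mice (~30 g), five per group. High-fat diet (30% coconut oil, 45% sucrose) admixed with compound to give 10 or 100 mg/kg/day, versus high-fat and normal-chow controls, for 34 days. Food intake and body weight tracked; plasma lipids and fasting glucose assessed weekly. Lipid/glucose changes expressed as % reduction versus high-fat controls at day 29.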

[3] = Half life in mouse at 10 mg/kg, iv and po; assay type: ADME, organism-based; parameters: dose 10 mg/kg, route oral; settings: in vivo
In short: (§2)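 Mice dosed at 10 mg/kg both iv and po; vehicle 10% ethanol, 45% water, 45% PEG-400. Standard PK parameters derived: oral bioavailability, half-life, Cmax (po), Tmax (po), total body clearance.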

Mus musculus [4] = experiment: Reduction of triglycerides in high-fat diet C57BL/6 mouse at 100 mg/kg; assay type: functional; parameters: scale not given: the % may be the effect or the level left; in short: as §1
HepG2 [5] = experiment: Inhibition of total lipid synthesis HepG2 cells assessed as incorporation of [14C]total lipids after 6 hrs; assay type: functional, cell-based; settings: Homo sapiens, HepG2, 6 h
In short: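 HepG2 cells incubated 6 h after compound addition, with [14C]-alanine present for the final 4 h; label incorporation into total lipid measured.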

Mus musculus [6] = experiment: Reduction of fasting plasma glucose level in C57BL/6 mouse at 10 mg/kg; assay type: functional; parameters: scale not given: the % may be the effect or the level left; in short: as §1
Mus musculus [7] = experiment: Reduction of cholesterol level in high-fat diet C57BL/6 mouse at 100 mg/kg; assay type: functional; parameters: scale not given: the % may be the effect or the level left; in short: as §1
Mus musculus [8] = experiment: Reduction of triglycerides in high-fat diet C57BL/6 mouse at 10 mg/kg; assay type: functional; parameters: scale not given: the % may be the effect or the level left; in short: as §1
HepG2 [9] = experiment: Cytotoxicity against HepG2 cells upto 50 uM by Alamar blue assay; settings: Homo sapiens
Acetyl-CoA carboxylase 2 = Acetyl-CoA carboxylase 2 (Homo sapiens, UniProt O00763); experiment: Inhibition of human ACC2
Chain of Acetyl-CoA carboxylase 2 (O00763 whole entry): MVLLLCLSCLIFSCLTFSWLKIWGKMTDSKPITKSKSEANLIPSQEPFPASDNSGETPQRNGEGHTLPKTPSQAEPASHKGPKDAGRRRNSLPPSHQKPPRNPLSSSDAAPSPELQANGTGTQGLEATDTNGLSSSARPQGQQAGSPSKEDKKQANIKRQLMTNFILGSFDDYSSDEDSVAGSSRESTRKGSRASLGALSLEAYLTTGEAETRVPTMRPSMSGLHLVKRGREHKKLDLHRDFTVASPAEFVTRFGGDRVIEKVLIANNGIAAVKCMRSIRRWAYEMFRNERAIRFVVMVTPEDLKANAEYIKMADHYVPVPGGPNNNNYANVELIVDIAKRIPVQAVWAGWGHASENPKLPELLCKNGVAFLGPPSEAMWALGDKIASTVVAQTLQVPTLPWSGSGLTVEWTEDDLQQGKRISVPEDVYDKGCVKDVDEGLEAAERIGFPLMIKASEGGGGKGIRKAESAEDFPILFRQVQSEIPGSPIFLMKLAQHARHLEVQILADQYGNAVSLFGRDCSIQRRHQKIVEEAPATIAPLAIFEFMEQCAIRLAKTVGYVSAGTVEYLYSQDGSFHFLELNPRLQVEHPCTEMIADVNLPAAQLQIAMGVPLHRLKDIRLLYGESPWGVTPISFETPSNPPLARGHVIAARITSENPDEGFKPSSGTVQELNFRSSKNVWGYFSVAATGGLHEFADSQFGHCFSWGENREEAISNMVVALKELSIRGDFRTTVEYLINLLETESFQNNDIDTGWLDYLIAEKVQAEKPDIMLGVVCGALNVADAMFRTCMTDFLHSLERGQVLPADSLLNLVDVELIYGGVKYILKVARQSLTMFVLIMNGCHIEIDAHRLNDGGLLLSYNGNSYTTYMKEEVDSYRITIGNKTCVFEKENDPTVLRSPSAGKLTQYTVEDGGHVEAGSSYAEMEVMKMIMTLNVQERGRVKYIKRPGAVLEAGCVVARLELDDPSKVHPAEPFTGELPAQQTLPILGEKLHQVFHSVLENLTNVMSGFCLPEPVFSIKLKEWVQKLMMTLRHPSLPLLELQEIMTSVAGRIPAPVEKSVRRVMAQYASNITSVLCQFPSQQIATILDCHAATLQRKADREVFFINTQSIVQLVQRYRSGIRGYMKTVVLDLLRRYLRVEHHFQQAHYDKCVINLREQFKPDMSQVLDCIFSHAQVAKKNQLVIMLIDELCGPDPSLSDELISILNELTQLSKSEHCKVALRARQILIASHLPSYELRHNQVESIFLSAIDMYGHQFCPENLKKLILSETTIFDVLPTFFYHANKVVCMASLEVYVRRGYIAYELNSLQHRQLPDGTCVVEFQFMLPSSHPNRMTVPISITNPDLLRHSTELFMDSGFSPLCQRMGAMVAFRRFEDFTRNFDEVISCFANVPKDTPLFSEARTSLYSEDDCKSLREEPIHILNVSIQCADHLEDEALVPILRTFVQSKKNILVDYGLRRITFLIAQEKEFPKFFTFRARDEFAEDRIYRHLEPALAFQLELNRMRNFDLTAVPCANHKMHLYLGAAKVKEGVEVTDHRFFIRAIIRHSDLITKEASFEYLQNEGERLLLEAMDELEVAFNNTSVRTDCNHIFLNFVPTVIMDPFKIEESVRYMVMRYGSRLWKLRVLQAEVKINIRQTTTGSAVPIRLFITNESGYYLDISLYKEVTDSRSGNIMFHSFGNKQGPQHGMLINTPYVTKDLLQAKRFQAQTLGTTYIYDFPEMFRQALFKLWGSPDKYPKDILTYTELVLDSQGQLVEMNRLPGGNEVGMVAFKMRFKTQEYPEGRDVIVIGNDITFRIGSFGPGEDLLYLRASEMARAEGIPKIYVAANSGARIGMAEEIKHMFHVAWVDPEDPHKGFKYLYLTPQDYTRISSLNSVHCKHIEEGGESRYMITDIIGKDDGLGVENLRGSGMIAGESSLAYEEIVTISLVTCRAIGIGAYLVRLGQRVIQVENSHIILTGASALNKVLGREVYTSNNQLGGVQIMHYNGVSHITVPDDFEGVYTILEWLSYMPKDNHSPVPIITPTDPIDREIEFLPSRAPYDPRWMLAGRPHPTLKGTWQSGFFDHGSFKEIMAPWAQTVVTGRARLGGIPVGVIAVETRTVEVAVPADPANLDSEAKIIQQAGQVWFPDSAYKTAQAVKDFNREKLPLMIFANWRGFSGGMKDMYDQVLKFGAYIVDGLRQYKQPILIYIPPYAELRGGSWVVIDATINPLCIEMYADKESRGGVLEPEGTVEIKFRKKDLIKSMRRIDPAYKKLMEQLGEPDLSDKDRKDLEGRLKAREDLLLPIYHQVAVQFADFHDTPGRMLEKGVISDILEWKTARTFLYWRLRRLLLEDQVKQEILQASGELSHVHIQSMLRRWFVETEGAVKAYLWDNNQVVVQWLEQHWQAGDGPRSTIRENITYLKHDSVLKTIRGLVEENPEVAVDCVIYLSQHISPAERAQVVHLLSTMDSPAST

Mus musculus [10] = experiment: Reduction of cholesterol level in high-fat diet C57BL/6 mouse at 10 mg/kg; assay type: functional; parameters: scale not given: the % may be the effect or the level left; in short: as §1
Acetyl-CoA carboxylase 1 = Acetyl-CoA carboxylase 1 (Homo sapiens, UniProt Q13085); experiment: Inhibition of human ACC1
Mus musculus [11] = experiment: Reduction of body weight gain in high-fat diet C57BL/6 mouse at 10 mg/kg after 29 days; assay type: functional; parameters: scale not given: the % may be the effect or the level left; in short: as §1
Mus musculus [12] = experiment: Reduction of fat in high-fat diet C57BL/6 mouse at 10 mg/kg after 34 days; parameters: scale not given: the % may be the effect or the level left
[13] = Cmax in mouse at 10 mg/kg, po; assay type: ADME, organism-based; parameters: dose 10 mg/kg, route oral; settings: in vivo; in short: as §2
Mus musculus [14] = experiment: Reduction of fat in high-fat diet C57BL/6 mouse at 100 mg/kg after 34 days; parameters: scale not given: the % may be the effect or the level left
Mus musculus [15] = experiment: Increase in food consumption in high-fat diet C57BL/6 mouse at 10 mg/kg; assay type: functional; in short: as §1
[16] = Oral bioavailability in mouse at 10 mg/kg; assay type: ADME, organism-based; settings: in vivo; in short: as §2
Mus musculus [17] = experiment: Increase in food consumption in normal fat diet C57BL/6 mouse at 10 mg/kg; assay type: functional
Mus musculus [18] = experiment: Reduction of fasting plasma glucose level in C57BL/6 mouse at 100 mg/kg; assay type: functional; parameters: scale not given: the % may be the effect or the level left; in short: as §1

## CC(=O)N(C)c1ccc(NS(=O)(=O)c2cc(Cl)cc(Cl)c2O)cc1
ATP-citrate synthase
  pIC50: 4.96

## CCCCCCc1ccc(NS(=O)(=O)c2cc(Cl)cc(Cl)c2O)cc1
ATP-citrate synthase
  pIC50: 5.16

## CC(C)(C)c1ccc(C(C)(C)C)c(NS(=O)(=O)c2cc(Cl)cc(Cl)c2O)c1
ATP-citrate synthase
  pIC50: 5.25

## O=S(=O)(Nc1cc(Cl)cc(Cl)c1)c1cc(Cl)cc(Cl)c1O
ATP-citrate synthase
  pIC50: 5.64

## COc1ccc(-c2ccccc2)cc1NS(=O)(=O)c1cc(Cl)cc(Cl)c1O
[1]
  Tmax: 0.5 h
Mus musculus [2]
  Activity: 3%
[3]
  half-life: 2.1 h
Mus musculus [4]
  Activity: -26%
HepG2 [5]
  pIC50: 5.10
ATP-citrate synthase
  pIC50: 6.89
Mus musculus [6]
  Activity: -48%
Mus musculus [7]
  Activity: -19%
Mus musculus [8]
  Activity: -26%
HepG2 [9]
  Activity: Not toxic
Acetyl-CoA carboxylase 2
  pIC50: 4.92
Mus musculus [10]
  Activity: -9%
Acetyl-CoA carboxylase 1
  pIC50: 5.22
Mus musculus [11]
  Activity: 7.2%
Mus musculus [12]
  Activity: 12.9%
[13]
  Cmax: 13 µM
Mus musculus [14]
  Activity: 7.3%
Mus musculus [15]
  Activity: 3.2 g/day
[16]
  bioavailability: 55%
Mus musculus [17]
  Activity: 4 g/day
Mus musculus [18]
  Activity: -32%

## O=S(=O)(Nc1cccc(Oc2ccccc2)c1)c1cc(Cl)cc(Cl)c1O
ATP-citrate synthase
  pIC50: 5.09

## O=S(=O)(Nc1cc(F)cc(F)c1)c1cc(Cl)cc(Cl)c1O
ATP-citrate synthase
  pIC50: 5.12

## O=S(=O)(Nc1c(-c2ccccc2)cc(-c2ccccc2)cc1-c1ccccc1)c1cc(Cl)cc(Cl)c1O
ATP-citrate synthase
  pIC50: 6.72

## O=C(OC/C=C\c1ccccc1)c1ccccc1NS(=O)(=O)c1cc(Cl)cc(Cl)c1O
ATP-citrate synthase
  pIC50: 6.47

## CC1CCC(C(C)C)C(OC(=O)c2ccccc2NS(=O)(=O)c2cc(Cl)cc(Cl)c2O)C1 (stereo not drawn)
ATP-citrate synthase
  pIC50: 6.43

## O=C(O)C[C@@](O)(C(=O)O)[C@H](O)C(=O)O
ATP-citrate synthase
  pIC50: 6.82

## O=C(O)C[C@@](O)(C[C@H](O)CCCCCCc1ccc(Cl)cc1Cl)C(=O)O
ATP-citrate synthase
  pIC50: 5.68

## CC(C)(C)c1cc(NS(=O)(=O)c2cc(Cl)cc(Cl)c2O)cc(C(C)(C)C)c1
ATP-citrate synthase
  pIC50: 5.96
